From ChEMBL document CHEMBL1629654, “Breakthrough Aspergillus fumigatus and Candida albicans double infection during caspofungin treatment: laboratory characteristics and implication for susceptibility testing” (2009) come the findings set out here.

For orientation: MIC means the lowest concentration found to suppress growth.

The structures appear in SMILES notation.

What all share (format): functional
Assay [1] relates to Candida albicans. Put plainly: Antimicrobial activity against Candida albicans isolate C after 48 hrs by EUCAST microdilution method. The essentials:
(§1)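 EUCAST broth microdilution, plates read spectrophotometrically at 490 nm. MIC is the lowest dilution giving 50% growth inhibition. C. krusei […] control included in each run.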
For orientation: Broth dilution looks for growth in wells or tubes with falling amounts of substance.

Assay [2] relates to Candida albicans. Briefly: Antimicrobial activity against Candida albicans isolate C after 48 hrs by microdilution method. The essentials:
(§2)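 Broth microdilution in microtiter plates, read spectrophotometrically at 490 nm. MIC taken as the lowest drug dilution giving 50% growth inhibition. C. krusei […] run as control in each run. Read at 24 h and 48 h; trailing growth noted at 48 h.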

For assay [3], the system named is Candida albicans. Put plainly: Antimicrobial activity against Candida albicans isolate C after 24 hrs by microdilution method. The essentials: as §2
For assay [4], the system named is Candida albicans. Put plainly: Antimicrobial activity against Candida albicans isolate R after 48 hrs by EUCAST microdilution method. The essentials:
as §1

The subject of assay [5] is Candida albicans. Put plainly: Antimicrobial activity against Candida albicans isolate R after 48 hrs by microdilution method. In outline:
as §2

The test system of assay [6] is Candida albicans. Briefly: Antimicrobial activity against Candida albicans isolate R after 24 hrs by microdilution method. The essentials:
as §2

Turning to `CCC(C)n1ncn(-c2ccc(N3CCN(c4ccc(OCC5COC(Cn6cncn6)(c6ccc(Cl)cc6Cl)O5)cc4)CC3)cc2)c1=O` (stereo not drawn) [ITRACONAZOLE], the MIC against Candida albicans [1], with Candida albicans [2], with Candida albicans [3], in the assay with Candida albicans [4], in the assay on Candida albicans [5] and with Candida albicans [6] was not above 0.03 µg/mL throughout.

For `CC[C@@H]([C@H](C)O)n1ncn(-c2ccc(N3CCN(c4ccc(OC[C@@H]5CO[C@@](Cn6cncn6)(c6ccc(F)cc6F)C5)cc4)CC3)cc2)c1=O` [POSACONAZOLE], the MIC with Candida albicans [1], in the assay with Candida albicans [2], in the assay with Candida albicans [3], in the assay on Candida albicans [4], in the assay with Candida albicans [5] and against Candida albicans [6] was not above 0.03 µg/mL throughout.

As for `C[C@@H](c1ncncc1F)[C@](O)(Cn1cncn1)c1ccc(F)cc1F` [VORICONAZOLE], the minimal inhibitory concentration (MIC) in the assay on Candida albicans [1] is not above 0.125 µg/mL; against Candida albicans [2], not above 0.03 µg/mL; in the assay on Candida albicans [3], not above 0.03 µg/mL; with Candida albicans [4], not above 0.03 µg/mL; against Candida albicans [5] it was not above 0.03 µg/mL; with Candida albicans [6], not above 0.03 µg/mL.
